Compounds with a hit are over-represented: about 2.1% of the library has one in this group of screens.
Cneo AK release = Cryptococcus neoformans cell lysis inducers, primary screen, AK release luminescence, single concentration; AID 651654, 2012; lysis activity, % at 15 µM; hit rate 0.2% among 360,000; C. neoformans lysis, adenylate kinase release luminescence, 4 h; normalised: neutral wells 0, clomiphene wells 100;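 active = mean lysis activity across replicates of at least 80%, whatever share of replicates individually reach that level; inactive = mean lysis activity below 80%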
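Material: C. neoformans cells | Amount: Yeast cell density of 5 × 10^6 cells/mL | Medium: Fresh YPD growth medium | Dosing: Single dose | Times: Static 4 h at 37 °C with compound, 1 h detection | Detection: AK luminescence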
Xi reactivation = activators of inactive X chromosome reactivation, primary screen, imaging, XiGFP fibroblasts, GFP high-content imaging, set 2 | XiGFP mouse fibroblasts, % GFP-positive cells imaging, 3 d; cells co-treated with 5-aza-dC sensitizer; scaled so ellipticine positive control = 100% | activation, % at 7.58 µM | hit rate 0.055% among 360,000;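 active = mean normalized replicate activation at least 10% and every replicate at or above 10%; inconclusive = only one of the two criteria met; inactive = mean below 10% and not all replicates reach 10%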
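Assay system: SV40-immortalized XiGFP fibroblast cells, line 68-5-11; buffer or medium: DMEM plus 5-aza-dC sensitizer; compound: one concentration, pinned; timing: compounds 3 days, fix/stain 15 min at room temperature; benchmarks: positive control ellipticine, 6 µM final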
DENV2 CPE = inhibitors of DENV2 cytopathic effect, primary screen, cell-based, plate reader, single concentration | hit rate 1.7% among 350,000 | CPE inhibition, % at 9.99 µM | AID 651640, 2012 | DENV2-infected cells, cytopathic effect rescue; in the data active = CPE inhibition above about 20%, passing the limit was not always enough; inconclusive = no clear call, values can overlap the other calls; tested in BHK-21 cells
Statin myotox sup = suppressors of statin myotoxicity in C2C12 myotubes, primary screen, cell-based, single point, plate reader; AID 602340, 2012; rescue of ATP level, % at 7.49 µM; hit rate 0.78% among 330,000; C2C12 myotubes + simvastatin, ATP luminescence, 48 h; scaled: DMSO 0, geranylgeraniol control 100;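 active = mean ATP rescue above about 67%, or every replicate alone reaching that limit, limit read from the data, passing the limit was not always enough; inconclusive = no clear call, values can overlap the other calls; inactive = mean under the limit and some replicate under it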;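 also: myotubes were challenged with 10 µM simvastatin during compound exposure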
Hits are given with their value; - = inactive; ? = inconclusive; . = not tested or not shown; ! = repeats disagree.

SMILES | Cneo AK release | Xi reactivation | DENV2 CPE | Statin myotox sup
C[C@H](CO)N1C[C@H](C)[C@@H](CN(C)Cc2ccc(Cl)c(Cl)c2)OCCCC[C@H](C)Oc2ccc(NC(=O)Nc3cccc4ccccc34)cc2C1=O | - | - | 33 | .
CCCC#Cc1ccc2c(c1)O[C@H](CN(C)C(=O)COC)[C@H](C)CN([C@H](C)CO)S2(=O)=O | - | - | - | -
Cc1ccc(-c2ccc3c(c2)O[C@@H](CN(C)Cc2ccc(F)cc2)[C@@H](C)CN([C@@H](C)CO)S3(=O)=O)cc1 | - | - | - | -
O=C(Nc1ccc2c(c1)[C@H]1C[C@@H](CC(=O)N3CCOCC3)O[C@@H](CO)[C@H]1O2)NC1CCCCC1 | - | - | - | -
CC(C)NC(=O)N(C)C[C@H]1Oc2ccc(NS(=O)(=O)c3cn(C)cn3)cc2C(=O)N([C@@H](C)CO)C[C@H]1C | - | - | - | .
C[C@H]1CN([C@@H](C)CO)S(=O)(=O)c2ccc(C#CC3CC3)cc2O[C@H]1CN(C)CC1CCOCC1 | - | - | - | -
O=C1c2ccc([N+](=O)[O-])cc2C(=O)N1Cc1cccnc1 | - | - | 90 | -
C[C@@H]1CN([C@@H](C)CO)C(=O)c2cc(NS(=O)(=O)c3ccccc3)ccc2O[C@@H](C)CCCCO[C@@H]1CN(C)Cc1ccncc1 | - | - | 49 | .
C[C@@H]1CN([C@H](C)CO)C(=O)c2cccc(NC(=O)c3ccc(-c4nccs4)cc3)c2O[C@H]1CN(C)C(=O)NC1CCCCC1 | - | - | - | -
C[C@H]1CN([C@@H](C)CO)S(=O)(=O)c2ccc(C#CC3CC3)cc2O[C@H]1CN(C)Cc1ccc(F)cc1 | - | - | - | -
O=C(Nc1ccc(F)cc1)Nn1cnnc1 | - | - | - | -
CN1OC[C@@H]2CN(C(=O)NC3CCCCC3)[C@H](c3ccc(N4CCCCC4)cc3)C[C@@H]21 | - | - | 22 | -
COc1ccc(NC(=O)Nc2cccc3c2O[C@H](CN(C)C)[C@@H](C)CN([C@@H](C)CO)C3=O)cc1 | - | - | - | -
COCC(=O)Nc1ccc2c(c1)C(=O)N(C)C[C@@H](OC)[C@H](C)CN(C(C)=O)[C@@H](C)CO2 | - | - | 32.2 | -
C[C@@H]1CN([C@H](C)CO)C(=O)c2cc(NS(=O)(=O)c3ccc(Cl)cc3)ccc2O[C@@H](C)CCCCO[C@H]1CN(C)S(=O)(=O)c1ccc(Cl)cc1 | - | - | 54 | .
C[C@H]1CN([C@@H](C)CO)S(=O)(=O)c2ccc(C3=CCCC3)cc2O[C@H]1CN(C)Cc1ccccc1F | - | - | - | -
CCC(N=c1cc(-c2ccc(OC)c(OC)c2)oc2ccc(C)cc12)C(=O)O (stereo not given) | . | - | 22 | .
O=c1[nH]cnc2scc(-c3ccsc3)c12 | - | . | . | 117.2
Cc1ccc([C@@H]2[C@@H]3C(=O)N(C)C(=O)[C@@H]3[C@]3(C)C(=O)N(Cc4ccc(-c5ccccc5)cc4)CC(=O)N23)o1 | - | - | 92 | -
COc1ccccc1C(CNC(=O)c1cccc(S(=O)(=O)N2CCCc3ccccc32)c1)N(C)C (stereo not given) | - | - | - | -
C[C@@H]1CN([C@@H](C)CO)C(=O)c2cccc(NC(=O)C3CCCCC3)c2O[C@H]1CN(C)Cc1ccc2c(c1)OCO2 | - | - | 20.8 | -
CN(C)C(=O)c1cccc(-c2ccc([C@@H]3[C@@H](C#N)N(C(=O)C4CCC4)[C@@H]3CO)cc2)c1 | - | - | 26 | -
O=S(=O)(N[C@H]1CC[C@@H](CCn2cc(-c3ccccc3F)nn2)O[C@H]1CO)c1ccc(F)cc1 | . | - | - | .
Cc1ccc(S(=O)(=O)Nc2ccc3c(c2)CC(=O)N([C@@H](C)CO)C[C@@H](C)[C@@H](CN(C)Cc2ccc(Cl)c(Cl)c2)O3)cc1 | - | - | - | 77
CC(C)CC#Cc1ccc2c(c1)O[C@H](CN(C)C(=O)Nc1ccccc1F)[C@H](C)CN([C@H](C)CO)S2(=O)=O | - | - | 32 | -
C[C@@H]1CN([C@@H](C)CO)C(=O)c2cc(NC(=O)NC3CCCCC3)ccc2O[C@H]1CN(C)Cc1ccc(Cl)c(Cl)c1 | - | - | - | .
C[C@H](O)C#Cc1ccc([C@H]2[C@@H](CO)N3CCCCN(CC4CC4)C[C@H]23)cc1 | - | - | 22.5 | -

From PubChem
